The source made the active and inactive calls. The rule behind the calls is not given here.
How the values were obtained:
L1210 [1] = assay: Compound was tested for cytotoxic activity against L1210 leukemia in vitro; IA means inactive; format: functional, cell-based; details: Mus musculus
P388 [2] = assay: Inhibitory activity in vivo against P388 leukemia cells in mice at a dose of 50 mg/kg upon intraperitoneal administration; format: functional, Mus musculus
Summary of the method: (§1)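 Tumor source was ascites fluid implanted into BDF₁ mice. Tumor inoculation and drug dosing were both intraperitoneal, given once daily for 5 days (q1d × 5). Screening and data interpretation followed the general NCI protocol.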

P388 [3] = assay: Inhibitory activity in vivo against P388 leukemia cells in mice at a dose of 100 mg/kg upon intraperitoneal administration; format: functional, Mus musculus; summary of the method: as §1
Mus musculus [4] = assay: Compound was evaluated for inhibitory activity in vivo against P388 leukemia cells in mice at a dose of 200 mg/kg upon intraperitoneal administration; format: functional; summary of the method: as §1
P388 [5] = assay: Inhibitory activity in vivo against P388 leukemia cells in mice at a dose of 25 mg/kg upon intraperitoneal administration; format: functional, Mus musculus; summary of the method: as §1
L1210 [6] = assay: Cytotoxic activity against L1210 leukemia in vitro.; format: functional, Mus musculus
Mus musculus [7] = assay: Compound was evaluated for inhibitory activity in vivo against P388 leukemia cells in mice at a dose of 6.25 mg/kg upon intraperitoneal administration; format: functional; summary of the method: as §1
P388 [8] = assay: Inhibitory activity in vivo against P388 leukemia cells in mice at a dose of 12.5 mg/kg upon intraperitoneal administration; format: functional, Mus musculus; summary of the method: as §1
Mus musculus [9] = assay: Compound was evaluated for inhibitory activity in vivo against P388 leukemia cells in mice at a dose of 3.12 mg/kg upon intraperitoneal administration; format: functional; summary of the method: as §1
[10] = Compound was tested for cytotoxic activity against human colon adenocarcinoma in vitro; IA means Inactive
L1210 [11] = assay: Compound was tested for cytotoxic activity against L1210 leukemia in vitro; IA means Inactive; format: functional, cell-based; details: Mus musculus
[12] = Cytotoxic activity against human colon adenocarcinoma in vitro; format: functional
Homo sapiens [13] = species: Homo sapiens; assay: Compound was tested for cytotoxic activity against human colon adenocarcinoma in vitro; IA means inactive; format: functional
Mus musculus [14] = assay: Compound was evaluated for inhibitory activity in vivo against P388 leukemia cells in mice at a dose of 400 mg/kg upon intraperitoneal administration; format: functional; summary of the method: as §1
Mus musculus [15] = assay: Compound was evaluated for inhibitory activity in vivo against P388 leukemia cells in mice at a dose of 3.13 mg/kg upon intraperitoneal administration; format: functional; summary of the method: as §1
Mus musculus [16] = assay: Compound was evaluated for inhibitory activity in vivo against P388 leukemia cells in mice at a dose of 60 mg/kg upon intraperitoneal administration; format: functional; summary of the method: as §1
Mus musculus [17] = assay: Compound was evaluated for inhibitory activity in vivo against P388 leukemia cells in mice at a dose of 7.5 mg/kg upon intraperitoneal administration; format: functional; summary of the method: as §1
Mus musculus [18] = assay: Compound was evaluated for inhibitory activity in vivo against P388 leukemia cells in mice at a dose of 15 mg/kg upon intraperitoneal administration; format: functional; summary of the method: as §1
Mus musculus [19] = assay: Compound was evaluated for inhibitory activity in vivo against P388 leukemia cells in mice at a dose of 3.75 mg/kg upon intraperitoneal administration; format: functional; summary of the method: as §1
Mus musculus [20] = assay: Compound was evaluated for inhibitory activity in vivo against P388 leukemia cells in mice at a dose of 0.39 mg/kg upon intraperitoneal administration; format: functional; summary of the method: as §1
Mus musculus [21] = assay: Compound was evaluated for inhibitory activity in vivo against P388 leukemia cells in mice at a dose of 0.78 mg/kg upon intraperitoneal administration; format: functional; summary of the method: as §1
Mus musculus [22] = assay: Compound was evaluated for inhibitory activity in vivo against P388 leukemia cells in mice at a dose of 1.56 mg/kg upon intraperitoneal administration; format: functional; summary of the method: as §1
Mus musculus [23] = assay: Compound was evaluated for inhibitory activity against B-16 melanoma in mice at a dose of 12.5 mg/kg upon intraperitoneal administration; format: functional
Mus musculus [24] = assay: Compound was evaluated for inhibitory activity against B-16 melanoma in mice at a dose of 25 mg/kg upon intraperitoneal administration; format: functional
Mus musculus [25] = assay: Compound was evaluated for inhibitory activity against B-16 melanoma in mice at a dose of 6.25 mg/kg upon intraperitoneal administration; format: functional
Mus musculus [26] = assay: Compound was evaluated for inhibitory activity in vivo against P388 leukemia cells in mice at a dose of 30 mg/kg upon intraperitoneal administration; format: functional; summary of the method: as §1
Mus musculus [27] = assay: Compound was evaluated for inhibitory activity in vivo against P388 leukemia cells in mice at a dose of 120 mg/kg upon intraperitoneal administration; format: functional; summary of the method: as §1
Mus musculus [28] = assay: Compound was evaluated for inhibitory activity in vivo against P388 leukemia cells in mice at a dose of 240 mg/kg upon intraperitoneal administration; format: functional; summary of the method: as §1
Homo sapiens [29] = species: Homo sapiens; assay: Compound was tested for cytotoxic activity against human colon adenocarcinoma in vitro; format: functional

For `COc1ccc2c3c(ccc(OC)c13)C(=O)N(CCN(C)C)C2=O`, the Cytotoxic concentration (L1210 [1]) was “inactive”, the T/C (P388 [2]) was 120 and the T/C (P388 [3]) was 118. It also gave a T/C (Mus musculus [4]) of 123 and a T/C (P388 [5]) of 102.
`CN(C)CCN1C(=O)c2ccc(Cl)c3c(Cl)ccc(c23)C1=O` showed a Cytotoxic concentration (L1210 [6]) of 699 nM and a T/C (P388 [5]) of 107.
Molecule `CNCCN1C(=O)c2cccc3cc([N+](=O)[O-])cc(c23)C1=O.Cl` has a Cytotoxic concentration (L1210 [6]) of 266 nM, a T/C (Mus musculus [7]) of 139 and a T/C (P388 [8]) of 177. It also gave a T/C (Mus musculus [9]) of 129.
For `O=C1c2cc([N+](=O)[O-])cc3cc([N+](=O)[O-])cc(c23)C(=O)N1c1nncs1`, the Cytotoxic concentration [10] was “Not Active”, the Cytotoxic concentration (L1210 [11]) was “inactive” and the T/C (P388 [2]) was 127. For the same molecule, the T/C (P388 [3]) was 137, the T/C (P388 [8]) was 91 and the T/C (P388 [5]) was 119.
For `CN(C)CCCN1C(=O)c2cc([N+](=O)[O-])cc3cc([N+](=O)[O-])cc(c23)C1=O.Cl`, the Cytotoxic concentration [12] was 1180 nM, the Cytotoxic concentration (L1210 [6]) was 1420 nM and the T/C (P388 [2]) was 154. For the same molecule, the T/C (P388 [8]) was 113 and the T/C (P388 [5]) was 129.
In the case of `CN(C)CCN1C(=O)c2cc(O)cc3cc(O)cc(c23)C1=O`, the Cytotoxic concentration (Homo sapiens [13]) is reported as “inactive”, the Cytotoxic concentration (L1210 [6]) is reported as 3540 nM and the T/C (P388 [2]) is reported as 142. The T/C (P388 [3]) was 148, the T/C (P388 [8]) was 122 and the T/C (Mus musculus [14]) was 140. It also gave a T/C (Mus musculus [4]) of 149 and a T/C (P388 [5]) of 130.
Work on `Cl.O=C1c2cccc3cc([N+](=O)[O-])cc(c23)C(=O)N1CCN1CCCC1` yielded a Cytotoxic concentration (L1210 [6]) of 159 nM, a T/C (Mus musculus [7]) of 149 and a T/C (P388 [8]) of 163. It also gave a T/C (Mus musculus [15]) of 135.
In the case of `Cl.O=C1c2cccc3cc([N+](=O)[O-])cc(c23)C(=O)N1CCN1CCNCC1`, the Cytotoxic concentration (L1210 [6]) is reported as 1380 nM, the T/C (P388 [2]) is reported as 136 and the T/C (P388 [8]) is reported as 116. For the same molecule, the T/C (P388 [5]) was 129.
For `CCN(CC)CCN1C(=O)c2cc([N+](=O)[O-])cc3cc([N+](=O)[O-])cc(c23)C1=O.Cl`, the Cytotoxic concentration [12] was 820 nM, the Cytotoxic concentration (L1210 [6]) was 347 nM and the T/C (P388 [2]) was 215. For the same molecule, the T/C (P388 [8]) was 141 and the T/C (P388 [5]) was 207.
`CN(C)CCN1C(=O)c2cc(N)cc3cc(N)cc(c23)C1=O.Cl.Cl.Cl` gave a Cytotoxic concentration [12] of 677 nM, a Cytotoxic concentration (L1210 [6]) of 337 nM and a T/C (Mus musculus [16]) of 188. The T/C (Mus musculus [17]) was 163, the T/C (Mus musculus [18]) was 163 and the T/C (Mus musculus [19]) was 125.
`Cl.O=C1c2cc([N+](=O)[O-])cc3cc([N+](=O)[O-])cc(c23)C(=O)N1CCN1CCCC1` showed a Cytotoxic concentration [12] of 172 nM, a Cytotoxic concentration (L1210 [6]) of 82.9 nM and a T/C (Mus musculus [20]) of 117. For the same molecule, the T/C (Mus musculus [21]) was 126, the T/C (Mus musculus [22]) was 138 and the T/C (Mus musculus [9]) was 136.
`Cl.O=C1c2cc([N+](=O)[O-])cc3cc([N+](=O)[O-])cc(c23)C(=O)N1CCN1CCCCC1` showed a Cytotoxic concentration [12] of 539 nM, a Cytotoxic concentration (L1210 [6]) of 287 nM and a T/C (P388 [2]) of 247. The T/C (Mus musculus [23]) was 133, the T/C (Mus musculus [24]) was 156 and the T/C (Mus musculus [25]) was 114. For the same molecule, the T/C (P388 [8]) was 138 and the T/C (P388 [5]) was 181.
Molecule `O=C1c2cc([N+](=O)[O-])cc3cc([N+](=O)[O-])cc(c23)C(=O)N1CCNCCO.O=S(=O)(O)O` has a Cytotoxic concentration [12] of 1250 nM, a Cytotoxic concentration (L1210 [6]) of 431 nM and a T/C (Mus musculus [16]) of 123. The T/C (Mus musculus [26]) was 118, the T/C (Mus musculus [27]) was 123 and the T/C (Mus musculus [28]) was 132.
`CCN(CC)CCN1C(=O)c2cccc3cc([N+](=O)[O-])cc(c23)C1=O.Cl` gave a Cytotoxic concentration (L1210 [6]) of 1370 nM, a T/C (P388 [8]) of 120 and a T/C (P388 [5]) of 149.
In the case of `CN(C)CCN1C(=O)c2cccc3cccc(c23)C1=O`, the Cytotoxic concentration (L1210 [6]) is reported as 2050 nM, the T/C (P388 [2]) is reported as 130 and the T/C (P388 [3]) is reported as 166. The T/C (P388 [5]) was 116.
Work on `CN(C)CCN1C(=O)c2cccc3cc([N+](=O)[O-])cc(c23)C1=O.Cl` yielded a Cytotoxic concentration (Homo sapiens [29]) of 106 nM, a Cytotoxic concentration (L1210 [6]) of 151 nM and a T/C (Mus musculus [7]) of 164. For the same molecule, the T/C (Mus musculus [22]) was 121 and the T/C (Mus musculus [9]) was 138.

Reference: ChEMBL document CHEMBL1123030, “N-(Aminoalkyl)imide antineoplastic agents. Synthesis and biological activity” (J Med Chem, 1985)
